Experimental data published in ChEMBL document CHEMBL3414422, “Synthesis of new steroidal inhibitors of P-glycoprotein-mediated multidrug resistance and biological evaluation on K562/R7 erythroleukemia cells” (J Med Chem, 2015).

Columns and labels:
K562/R7 = assay: Inhibition of p-gp (unknown origin) in doxorubicin-resistant human K562/R7 cells assessed as increase in daunorubicin accumulation measured as fluorescence ratio at 10 uM incubated for 1 hr with 10 uM daunorubicin by flow cytometry relative to control; type: cell-based
Outline: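 Resistant K562/R7 cells ([…]) incubated 1 h at 37 °C in RPMI 1640 with daunorubicin 10 µM, with or without steroid at 10 µM; intracellular fluorescence read by flow cytometry. Accumulation index = daunorubicin fluorescence ratio with/without modulator. Cyclosporin A as positive control. Duplicates, at least three separate experiments.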

[1] = Intrinsic cytotoxicity against human K562 cells assessed as cell survival […] by MTT assay; type: cell-based; conditions: read-out: Survival

SMILES	Ratio (K562/R7)	viability [1]
CC(=O)[C@H]1CC[C@H]2[C@H]3[C@H]([C@H](O)C[C@]12C)[C@@]1(C)CCC(=O)C[C@H]1C[C@H]3O	1.1	–
CC(=O)[C@H]1CC[C@H]2[C@@H]3CCC4=CC(=O)CC[C@]4(C)[C@H]3[C@H](O)C[C@]12C	1	–
CC(=O)[C@H]1CC[C@H]2[C@H]3[C@H]([C@H](OC(=O)c4ccccc4)C[C@]12C)[C@@]1(C)CCC(=O)C[C@H]1C[C@H]3O[C@H]1CCCCO1	2.6	70.5%
COc1ccc(CCN(C)CCCC(C#N)(c2ccc(OC)c(OC)c2)C(C)C)cc1OC (stereo not given)	–	93.3%
CC(=O)[C@@]1(O[C@@H]2CCCCO2)CC[C@H]2[C@@H]3CCC4=CC(=O)CC[C@]4(C)[C@H]3CC[C@@]21C	2.4	–
CC(=O)[C@H]1CC[C@H]2[C@@H]3CCC4=CC(=O)CC[C@]4(C)[C@H]3[C@H](O[C@H]3CCCCO3)C[C@]12C	2.4	–
CC(=O)[C@H]1CC[C@H]2[C@H]3[C@H]([C@H](OC(=O)c4ccccc4)C[C@]12C)[C@@]1(C)CCC(=O)C[C@H]1C[C@H]3O	2.3	81.1%
COC(=O)CCC(C)[C@H]1CC[C@H]2[C@@H]3[C@H](O[C@H]4CCCCO4)C[C@@H]4CC(=O)CC[C@]4(C)[C@H]3C[C@H](OC(=O)c3ccccc3)[C@]12C (stereo not given in full)	3.3	44.6%
CC(=O)[C@H]1CC[C@H]2[C@@H]3CC[C@@H]4CC(=O)CC[C@]4(C)[C@H]3[C@H](O[C@@H]3CCCCO3)C[C@]12C	2.5	–
COCCCC(C)[C@H]1CC[C@H]2[C@@H]3[C@H](OC(=O)c4ccccc4)C[C@@H]4CC(=O)CC[C@]4(C)[C@H]3C[C@H](OC(=O)c3ccccc3)[C@]12C (stereo not given in full)	1.7	50.7%
COCCCC(C)[C@H]1CC[C@H]2[C@@H]3[C@H](OC(=O)c4ccccc4)C[C@@H]4CC(=O)CC[C@]4(C)[C@H]3C[C@H](O[C@H]3CCCCO3)[C@]12C (stereo not given in full)	2.2	75.8%
CC(=O)[C@H]1CC[C@H]2[C@@H]3[C@H](OC(=O)c4ccccc4)C[C@@H]4CC(=O)CC[C@]4(C)[C@H]3CC[C@]12C	2.2	–
CC(=O)[C@H]1CC[C@H]2[C@H]3[C@H]([C@H](OC(=O)c4ccccc4)C[C@]12C)[C@@]1(C)CCC(=O)C[C@H]1C[C@H]3O[C@@H]1CCCCO1	2.8	61.5%
COCO[C@H]1C[C@H]2[C@@H]([C@H](OC(=O)c3ccccc3)C[C@@H]3CC(=O)CC[C@@]32C)[C@@H]2CC[C@H](C(C)CCC(=O)OC)[C@@]12C (stereo not given in full)	2.9	49.7%
COC(=O)CCC(C)[C@H]1CC[C@H]2[C@@H]3[C@H](OC(=O)c4ccccc4)C[C@@H]4CC(=O)CC[C@]4(C)[C@H]3C[C@H](OC(=O)c3ccccc3)[C@]12C (stereo not given in full)	1.5	57.3%
CC(=O)[C@H]1CC[C@H]2[C@H]3[C@H]([C@H](O[C@@H]4CCCCO4)C[C@]12C)[C@@]1(C)CCC(=O)C[C@H]1C[C@H]3OC(=O)c1ccccc1	2.9	80.8%
CC(=O)[C@H]1CC[C@H]2[C@@H]3[C@H](OC4CCCCO4)C[C@@H]4CC(=O)CC[C@]4(C)[C@H]3CC[C@]12C (mixture of isomers)	2.4	–
COC(=O)CCC(C)[C@H]1CC[C@H]2[C@@H]3[C@H](OC4CCCCO4)C[C@@H]4CC(=O)CC[C@]4(C)[C@H]3C[C@H](OC3CCCCO3)[C@]12C (mixture of isomers)	3.5	63.2%
COC(=O)CCC(C)[C@H]1CC[C@H]2[C@@H]3[C@H](O)C[C@@H]4CC(=O)CC[C@]4(C)[C@H]3C[C@H](O)[C@]12C (stereo not given in full)	1.5	–

SMILES	Ratio (K562/R7)	viability [1]
CC(=O)[C@H]1CC[C@H]2[C@@H]3CC[C@@H]4CC(=O)CC[C@]4(C)[C@H]3CC[C@]12C	1.2	–
CC(=O)[C@H]1CC[C@H]2[C@H]3[C@H]([C@H](O[C@H]4CCCCO4)C[C@]12C)[C@@]1(C)CCC(=O)C[C@H]1C[C@H]3OC1CCCCO1 (mixture of isomers)	2.5	84.4%
COCO[C@H]1C[C@H]2[C@@H]([C@H](O)C[C@@H]3CC(=O)CC[C@@]32C)[C@@H]2CC[C@H](C(C)CCC(=O)OC)[C@@]12C (stereo not given in full)	2.1	84.7%
CC(=O)[C@H]1CC[C@H]2[C@H]3[C@H]([C@H](OC(=O)c4ccccc4)C[C@]12C)[C@@]1(C)CCC(=O)C[C@@H]1C[C@H]3OC(=O)c1ccccc1	2.5	71.1%
CC(=O)[C@H]1CC[C@H]2[C@@H]3CC[C@H]4CC(=O)CC[C@]4(C)[C@H]3CC[C@]12C	1	–
COCO[C@@H]1C[C@@H]2CC(=O)CC[C@]2(C)[C@H]2C[C@H](O)[C@]3(C)[C@@H](C(C)CCC(=O)OC)CC[C@H]3[C@H]12 (stereo not given in full)	1.8	95.7%
CC(=O)[C@H]1CC[C@H]2[C@H]3[C@H]([C@H](O)C[C@]12C)[C@@]1(C)CCC(=O)C[C@H]1C[C@H]3OC(=O)c1ccccc1	1.4	92.9%
CC(=O)[C@@]1(O[C@@H]2CCCCO2)CC[C@H]2[C@@H]3CC[C@@H]4CC(=O)CC[C@]4(C)[C@H]3[C@H](O[C@H]3CCCCO3)C[C@@]21C	2.5	67.9%
CC(=O)[C@@]1(O[C@@H]2CCCCO2)CC[C@H]2[C@@H]3CC[C@@H]4CC(=O)CC[C@]4(C)[C@H]3CC[C@@]21C	2.3	–
C[C@]12CC[C@H]3[C@@H](CCC4=CC(=O)CC[C@@]43C)[C@@H]1CC[C@@H]2C(=O)COC1CCCCO1 (mixture of isomers)	1.6	–
CC(=O)[C@@]1(O)CC[C@H]2[C@@H]3CC[C@@H]4CC(=O)CC[C@]4(C)[C@H]3CC[C@@]21C	1.1	–
CC(=O)[C@H]1CC[C@H]2[C@@H]3CC[C@@H]4CC(=O)CC[C@]4(C)[C@H]3[C@H](O[C@H]3CCCCO3)C[C@]12C	2.5	–
COCO[C@@H]1C[C@@H]2CC(=O)CC[C@]2(C)[C@H]2C[C@H](OC(=O)c3ccccc3)[C@]3(C)[C@@H](C(C)CCC(=O)OC)CC[C@H]3[C@H]12 (stereo not given in full)	3.8	43.5%
CC(=O)[C@@]1(O[C@H]2CCCCO2)CC[C@H]2[C@@H]3CCC4=CC(=O)CC[C@]4(C)[C@H]3CC[C@@]21C	2.8	–
CC(=O)[C@@]1(O)CC[C@H]2[C@@H]3CC[C@@H]4CC(=O)CC[C@]4(C)[C@H]3[C@H](O)C[C@@]21C	1	–
CC(=O)[C@H]1CC[C@H]2[C@H]3[C@H]([C@H](O[C@H]4CCCCO4)C[C@]12C)[C@@]1(C)CCC(=O)C[C@@H]1C[C@H]3OC(=O)c1ccccc1	2.3	–
CC(=O)[C@@]1(O[C@H]2CCCCO2)CC[C@H]2[C@@H]3CC[C@@H]4CC(=O)CC[C@]4(C)[C@H]3CC[C@@]21C	2.4	–
CC(=O)[C@@]1(O)CC[C@H]2[C@@H]3CCC4=CC(=O)CC[C@]4(C)[C@H]3CC[C@@]21C	1	–
CC(=O)[C@H]1CC[C@H]2[C@@H]3CC[C@@H]4CC(=O)CC[C@]4(C)[C@H]3[C@H](O)C[C@]12C	1	–
